Measured values: ChEMBL document CHEMBL1150763, “Discovery of imidazo[1,5-c]imidazol-3-ones: weakly basic, orally active factor Xa inhibitors” (J Med Chem, 2008)

Columns and labels:
[1] = target: Coagulation factor X (Homo sapiens, UniProt P00742); test: Inhibition of human factor 10a
[2] = system: Plasma; test: Anticoagulant potency in human plasma assessed as concentration required to double the time to clot formation by PT assay; type: functional
In short: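 Human normal plasma mixed with compound dilutions in DMSO (1.5 µL into 48.5 µL), preincubated 4 min at 37 °C, clotting started with thromboplastin and timed on an automatic coagulometer. Prolongation relative to DMSO; concentration doubling clotting time derived by least-squares regression; mean of duplicates.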

[3] = system: Rattus norvegicus; test: Effect on bleeding time in Sprague-Dawley rat at 1 mg/kg, po; type: functional
In short: (§1)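 Male Sprague-Dawley rats (7 weeks old) dosed orally 18 h before measurement, then anesthetized with sodium pentobarbital. Tail transected 2-3 mm from the tip; blood blotted with filter paper every 30 s until bleeding stopped or 30 min elapsed. Bleeding time given as mean ± SEM, n = 6, compared with a vehicle group by one-tailed Shirley-Williams' test.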

[4] = system: Rattus norvegicus; test: Effect on bleeding time in Sprague-Dawley rat at 0.3 mg/kg, po; type: functional; in short: as §1
[5] = system: Plasma; test: Anticoagulant potency in mouse plasma assessed as concentration required to double the time to clot formation by PT assay; type: functional
[6] = target: CYP3A4 (Homo sapiens, UniProt P08684); test: Inhibition of CYP3A4 expressed in human B-lymphoblastoid cells at 10 uM; type: ADME, cell-based
Chain of CYP3A4 (P08684 whole entry): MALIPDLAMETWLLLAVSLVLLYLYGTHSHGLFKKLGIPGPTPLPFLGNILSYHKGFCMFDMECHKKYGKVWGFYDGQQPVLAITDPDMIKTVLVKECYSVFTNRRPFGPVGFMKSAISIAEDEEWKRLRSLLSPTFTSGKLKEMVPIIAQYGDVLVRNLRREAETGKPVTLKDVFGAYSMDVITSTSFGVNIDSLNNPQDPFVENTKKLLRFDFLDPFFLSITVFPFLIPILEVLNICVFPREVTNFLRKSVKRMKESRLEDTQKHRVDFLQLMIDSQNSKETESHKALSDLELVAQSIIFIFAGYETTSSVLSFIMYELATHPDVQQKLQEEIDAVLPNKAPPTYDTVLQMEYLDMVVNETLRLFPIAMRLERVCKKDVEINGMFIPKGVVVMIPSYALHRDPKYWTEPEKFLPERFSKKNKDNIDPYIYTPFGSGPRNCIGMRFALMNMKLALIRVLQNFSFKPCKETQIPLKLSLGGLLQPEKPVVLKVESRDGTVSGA
In short: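 Recombinant CYP3A4 (10 nM, from CYP3A4-expressing human B-lymphoblastoid cells) incubated with 100 µM testosterone and 10 µM test compound for 30 min at 37 °C; 6β-hydroxytestosterone formation quantified by HPLC-UV.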

[7] = Basicity, pKa by titration method; type: physicochemical

Chain of Coagulation factor X (P00742 41-179 limits assumed): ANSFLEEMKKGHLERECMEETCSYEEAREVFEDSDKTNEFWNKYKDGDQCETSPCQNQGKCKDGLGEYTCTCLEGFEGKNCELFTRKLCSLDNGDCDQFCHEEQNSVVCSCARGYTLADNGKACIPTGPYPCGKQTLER
Chain of Coagulation factor X (P00742 235-488 limits assumed): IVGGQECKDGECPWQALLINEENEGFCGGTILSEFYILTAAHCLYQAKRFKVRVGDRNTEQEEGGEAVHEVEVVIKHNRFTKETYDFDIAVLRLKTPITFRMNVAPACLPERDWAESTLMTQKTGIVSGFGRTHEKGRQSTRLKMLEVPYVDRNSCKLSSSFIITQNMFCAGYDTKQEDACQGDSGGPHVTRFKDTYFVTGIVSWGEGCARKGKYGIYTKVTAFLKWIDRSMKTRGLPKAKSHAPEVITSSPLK

CCCc1nccn1C1CCN(C(=O)CCS(=O)(=O)c2ccc3cc(Cl)ccc3c2)CC1 gave an IC50 [1] of 230 nM and an Activity [2] of 2 µM.

In the case of CC(=O)CC(c1ccccc1)c1c(O)c2ccccc2oc1=O (configuration not stated) [WARFARIN], the Time [3] is reported as 1590 s and the Time [4] is reported as 445 s.

Work on CCc1nccn1C1CCN(C(=O)CCS(=O)(=O)c2ccc3cc(Cl)ccc3c2)CC1 yielded an IC50 [1] of 160 nM and an Activity [2] of 1 µM.

For Cc1nccn1CCCCC1CCN(C(=O)CCS(=O)(=O)c2ccc3cc(Cl)ccc3c2)CC1, the IC50 [1] was 300 nM and the Activity [2] was over 10 µM.

Cc1ncc(C2CCN(C(=O)CCS(=O)(=O)c3ccc4cc(Cl)ccc4c3)CC2)n1C gave an Activity [5] of 3.4 µM, an inhibition at 10 µM [6] of 25% and an Activity [2] of 0.56 µM. It also gave a pKa [7] of 8.2.
